Activity calls are given as the source filed them. No cut-off for these calls is given here.
Legend:
T-24 [1] = experiment: Induction of autophagy in human T-24 cells assessed as effect on mTOR level at 6 to 12 uM incubated for 12 hrs by Western blot analysis; format: functional, cell-based; conditions: dose 6-12 µM
T-24 [2] = experiment: Induction of ferroptosis in human T-24 cells assessed as upregulation of DMT1 by Western blot analysis; format: functional, cell-based; conditions: dose 6-12 µM
[3] = Selectivity index, ratio of IC50 for cytotoxicity against human HCV-29 cells to IC50 for cytotoxicity against human T-24 cells
How it was run: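 SI is the ratio of IC50 in the non-tumoral cell line to IC50 in the tumoral T24 line, both from proliferation-inhibition assays.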

T-24 [4] = experiment: Induction of mitochondrial membrane potential disruption in human T-24 cells assessed as ratio of green/red fluorescence intensity by JC-1 dye based flow cytometry analysis; format: functional, cell-based; conditions: dose 4-12 µM
How it was run: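 T24 cells exposed to 0, 4, 8 and 12 µM and stained with JC-1. Red J-aggregate fluorescence (high ΔΨm, p1 region) and green monomer fluorescence (low ΔΨm, p2 region) were read by flow cytometry and quantified on a fluorescence spectrophotometer. Result is given as the green/red intensity ratio.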

T-24 [5] = experiment: Induction of apoptosis in human T-24 cells assessed as necrotic cells at 6 uM in presence of vZAD incubated for 8 hrs by annexin V-FITC and PI staining based flow cytometry analysis (reference value: 0.84 %); format: functional
T-24 [6] = experiment: Induction of ferroptosis in human T-24 cells assessed as downregulation of xCT at 6 to 8 uM in presence of Fer-1 by Western blot analysis; format: functional, cell-based; conditions: dose 6-8 µM
T-24 [7] = experiment: Induction of apoptosis in human T-24 cells assessed as late apoptotic cells at 6 uM incubated for 8 hrs by annexin V-FITC and PI staining based flow cytometry analysis (reference value: 1.71 %); format: functional
T-24 [8] = experiment: Induction of apoptosis in human T-24 cells assessed as downregulation of Bcl2 at 2 to 6 uM measured upto 8 hrs by Western blot analysis; format: functional, cell-based; conditions: dose 2-6 µM, time hrs <=8
T-24 [9] = experiment: Induction of ferroptosis in human T-24 cells assessed as cellular GPx4 level at 14 uM by HPLC-EC analysis (reference value: 1.71 +/- 0.07 U/mg); format: functional
T-24 [10] = experiment: Induction of apoptosis in human T-24 cells assessed as upregulation of Bax at 2 to 6 uM measured upto 8 hrs by Western blot analysis; format: functional, cell-based; conditions: dose 2-6 µM, time hrs <=8
T-24 [11] = experiment: Induction of ferroptosis in human T-24 cells assessed as reduction in cellular GSH level at 6 uM incubated for 12 hrs by DTNB reagent based assay; format: functional, cell-based
T-24 [12] = experiment: Induction of mitochondrial membrane potential disruption in human T-24 cells assessed as ratio of green/red fluorescence intensity at 12 uM by JC-1 dye based flow cytometry analysis (reference value: 0.29 +/- 0.04); format: functional
T-24 [13] = experiment: Induction of ferroptosis in human T-24 cells assessed as downregulation of 4F2hc by Western blot analysis; format: functional, cell-based; conditions: dose 6-12 µM
T-24 [14] = experiment: Induction of autophagy in human T-24 cells assessed as increase in ULK1 phosphorylation incubated for 12 hrs by Western blot analysis; format: functional, cell-based; conditions: dose 6-12 µM
T-24 [15] = experiment: Induction of apoptosis in human T-24 cells assessed as necrotic cells at 3 uM incubated for 8 hrs by annexin V-FITC and PI staining based flow cytometry analysis (reference value: 0.84 %); format: functional
T-24 [16] = experiment: Induction of autophagy in human T-24 cells assessed as increase in LC3B-II level by Western blot analysis; format: functional, cell-based
How it was run: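 Western blot of LC3B-I and LC3B-II in T24 lysates after treatment at 6, 8, 10 and 12 µM alongside an untreated control. LC3B-II level and the LC3B-II/I band ratio are reported.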

T-24 [17] = experiment: Induction of autophagy in human T-24 cells assessed as effect on Akt level at 6 to 12 uM incubated for 12 hrs by Western blot analysis; format: functional, cell-based; conditions: dose 6-12 µM
T-24 [18] = experiment: Induction of autophagy in human T-24 cells assessed as LC3BII/LC3B1 ratio at 10 uM by Western blot analysis (reference value: 0.89 +/- 0.05); format: functional
T-24 [19] = experiment: Induction of apoptosis in human T-24 cells assessed as early apoptotic cells at 3 uM in presence of zVAD incubated for 8 hrs by annexin V-FITC and PI staining based flow cytometry analysis (reference value: 3.37 %); format: functional
T-24 [20] = experiment: Induction of ferroptosis in human T-24 cells assessed as cellular GPx4 level at 10 uM by HPLC-EC analysis (reference value: 1.71 +/- 0.07 U/mg); format: functional
T-24 [21] = experiment: Induction of apoptosis in human T-24 cells assessed as necrotic cells at 6 uM incubated for 8 hrs by annexin V-FITC and PI staining based flow cytometry analysis (reference value: 0.84 %); format: functional
T-24 [22] = experiment: Induction of autophagy in human T-24 cells assessed as decrease in p62 level at 6 uM in presence of rapamycin incubated for 12 hrs by Western blot analysis; format: functional, cell-based
T-24 [23] = experiment: Induction of apoptosis in human T-24 cells assessed as increase in vZAD-reduced caspase-8 activation pretreated with vZAD for 1 hr followed by compound addition and measured upto 8 hrs by Western blot analysis; format: functional, cell-based; conditions: dose 2-10 µM, time hrs <=8
T-24 [24] = experiment: Induction of apoptosis in human T-24 cells assessed as late apoptotic cells at 3 uM in presence of vZAD incubated for 8 hrs by annexin V-FITC and PI staining based flow cytometry analysis (reference value: 1.71 %); format: functional
T-24 [25] = experiment: Induction of apoptosis in human T-24 cells assessed as early apoptotic cells at 6 uM incubated for 8 hrs by annexin V-FITC and PI staining based flow cytometry analysis (reference value: 3.37 %); format: functional
T-24 [26] = experiment: Induction of autophagy in human T-24 cells assessed as LC3BII/LC3B1 ratio at 6 uM by Western blot analysis (reference value: 0.89 +/- 0.05); format: functional
T-24 [27] = experiment: Induction of ferroptosis in human T-24 cells assessed as upregulation of FTL by Western blot analysis; format: functional, cell-based; conditions: dose 6-12 µM
T-24 [28] = experiment: Induction of apoptosis in human T-24 cells assessed as early apoptotic cells at 6 uM in presence of zVAD incubated for 8 hrs by annexin V-FITC and PI staining based flow cytometry analysis (reference value: 3.37 %); format: functional
T-24 [29] = experiment: Induction of autophagy in human T-24 cells assessed as LC3BII/LC3B1 ratio at 8 uM by Western blot analysis (reference value: 0.89 +/- 0.05); format: functional
T-24 [30] = experiment: Induction of ferroptosis in human T-24 cells assessed as downregulation of FTH1 by Western blot analysis; format: functional, cell-based; conditions: dose 6-12 µM
T-24 [31] = experiment: Induction of mitochondrial membrane potential disruption in human T-24 cells assessed as ratio of green/red fluorescence intensity at 4 uM by JC-1 dye based flow cytometry analysis (reference value: 0.29 +/- 0.04); format: functional
T-24 [32] = experiment: Induction of apoptosis in human T-24 cells at 3 uM incubated for 8 hrs by Hoechst and PI staining based fluorescence microscopic analysis; format: functional, cell-based; conditions: TDE = time-dependent effect
T-24 [33] = experiment: Induction of apoptosis in human T-24 cells assessed as increase in vZAD-reduced caspase-3 activation at 2 to 10 uM pretreated with vZAD for 1 hr followed by compound addition and measured upto 8 hrs by Western blot analysis; format: functional, cell-based; conditions: dose 2-10 µM, time hrs <=8
T-24 [34] = experiment: Induction of ferroptosis in human T-24 cells assessed as downregulation of GPx4 by Western blot analysis; format: functional, cell-based; conditions: dose 6-12 µM

O=C(Nc1cccc(CNc2ncnc3ccccc23)c1)Nc1ccc(Cl)c(Cl)c1
Activity (T-24 [1]): Active | Activity (T-24 [2]): Dose-dependent effect | Ratio IC50 [3]: 5.84 | Activity (T-24 [4]): Dose-dependent effect | Activity (T-24 [5]): 6.65% | Activity (T-24 [6]): Active | Activity (T-24 [7]): 4.47% | Activity (T-24 [8]): Active | Activity (T-24 [9]): 1.17 U/mg | Activity (T-24 [10]): Active | Activity (T-24 [11]): Active | fold change (FC) (T-24 [12]): 29.4 | Activity (T-24 [13]): Dose-dependent effect | Activity (T-24 [14]): Active | Activity (T-24 [15]): 3.89% | Activity (T-24 [16]): Dose-dependent effect | Activity (T-24 [17]): Active | fold change (FC) (T-24 [18]): 6.38 | Activity (T-24 [19]): 2.84% | Activity (T-24 [20]): 1.37 U/mg | Activity (T-24 [21]): 7.76% | Activity (T-24 [22]): Active | Activity (T-24 [23]): Dose-dependent effect | Activity (T-24 [24]): 3.11% | Activity (T-24 [25]): 26.6% | fold change (FC) (T-24 [26]): 1.41 | Activity (T-24 [27]): Dose-dependent effect | Activity (T-24 [28]): 9.75% | fold change (FC) (T-24 [29]): 2.93 | Activity (T-24 [30]): Dose-dependent effect | fold change (FC) (T-24 [31]): 0.69 | Activity (T-24 [32]): Tde | Activity (T-24 [33]): Active | Activity (T-24 [34]): Dose-dependent effect

Reference: ChEMBL document CHEMBL4765435, “Synthesis and in vitro anti-bladder cancer activity evaluation of quinazolinyl-arylurea derivatives” (Eur J Med Chem, 2020)
